NPY-Y2 PAM-ag: potentiates or activates human NPY-Y2 receptor; cells expressing NPY-Y2, potentiator/agonist read-out; activation, % at 3.6 µM; 220,000 compounds, 0.45% hits; in the data active = activation above about 27%;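 also: cells stimulated with NPY near EC25 plus isoproterenol at EC100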
Target sequence (P49146 whole entry, looked up): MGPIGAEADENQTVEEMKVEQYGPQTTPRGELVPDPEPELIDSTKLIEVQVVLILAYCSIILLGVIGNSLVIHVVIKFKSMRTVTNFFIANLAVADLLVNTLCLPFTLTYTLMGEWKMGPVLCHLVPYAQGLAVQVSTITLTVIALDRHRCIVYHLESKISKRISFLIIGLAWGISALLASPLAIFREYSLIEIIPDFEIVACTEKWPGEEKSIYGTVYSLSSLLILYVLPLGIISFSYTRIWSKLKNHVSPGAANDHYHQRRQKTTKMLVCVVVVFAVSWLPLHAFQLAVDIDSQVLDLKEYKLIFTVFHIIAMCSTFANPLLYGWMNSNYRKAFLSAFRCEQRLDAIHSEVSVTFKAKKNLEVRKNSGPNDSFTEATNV
NPY Y1 blocker: NPY-Y1 (human) receptor antagonism; HEK293-CNG Y1 cells, membrane potential fluorescence; NPY at EC95, then isoproterenol; inhibition, % at 3.6 µM; 200,000 compounds, 1% hits; AID 1040;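 active = inhibition above the campaign mean inhibition of all tested compounds plus 3 SD, cut at about 20% in these data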
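System: HEK293 cells with Y1 receptor plus CNG channel / Probe or stimulus: NPY 25 nM then isoproterenol 1 µM plus Ro 20-1724 25 µM / Compound: one concentration, 3.6 µM, in 0.4% DMSO / Schedule: compound incubation 1 h at room temperature, readout 45 min post-stimulation / Measured by: membrane potential fluorescence / Read-out: % inhibition of NPY effect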
NPY-Y1 PAM-ag: potentiators or agonists of human neuropeptide Y receptor Y1; NPY-Y1 expressing cells, potentiator/agonist activation; P25929; activation, % at 3.6 µM; 220,000 compounds, 0.37% hits; in the data active = activation above about 33%, passing the limit was not always enough;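 also: cells stimulated with NPY at EC10 then isoproterenol at EC100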
NPY Y2 blocker: blocks the human neuropeptide Y Y2 receptor; P49146; NPY-Y2 expressing cells, antagonist mode; inhibition, % at 2.7 µM; 140,000 compounds, 0.99% hits; AID 793
NPY-Y1 ant conf: confirmation of human neuropeptide Y receptor Y1 antagonists | inhibition, % at 3.6 µM | shares compounds with NPY Y1 blocker | 1,200 compounds, 21% hits | HEK293-CNG NPY-Y1, membrane potential fluorescence, cAMP; NPY challenge against isoproterenol-raised cAMP; in the data active = inhibition above about 20%
NPY2 antag ctr: human NPY-Y2 antagonism in NPY-Y1 counter-screen; shares compounds with NPY Y1 blocker; HEK293 NPY-Y2 CNG membrane potential fluorescence; cells given NPY, then isoproterenol; inhibition, % at 3.6 µM; 1,200 compounds, 28% hits
Large screens that a line does not name were inactive (follow-up assays come after a bar, where shown); ! = a repeat was not active. Rows were chosen to be rich in hits. Some 1.8% of all compounds tested hit in one or more screens of this group. Rule as the data show it, unless noted: active = inhibition above about 17%; inactive = the rest.

Cc1ccc(C)c(OCC(=O)N/N=C/c2c(C)nn(-c3ccccc3)c2Cl)c1	NPY Y1 blocker 21.1 | NPY-Y1 ant conf inactive | NPY2 antag ctr inactive
COc1ccc(CN2C(=O)c3ccccc3C2C(=O)NC2CCC(C)CC2)c(OC)c1 (configuration not stated)	NPY Y1 blocker 22.6 (no result: NPY Y2 blocker) | NPY-Y1 ant conf inactive | NPY2 antag ctr inactive
CCCCn1c(=N)n(CC(O)c2ccccc2)c2ccccc21 (configuration not stated)	none (no result: NPY Y1 blocker, NPY Y2 blocker)
Cc1ccc(CSc2ncccc2C(=O)O)cc1	NPY Y1 blocker 22.9 | NPY-Y1 ant conf inactive | NPY2 antag ctr inactive
COc1nc(N=C(N)N)nc2ccc(C)cc12	none
CCC(C)NC(=O)CN1C(=O)NC2(CCc3ccccc3C2)C1=O (configuration not stated)	none (no result: NPY Y2 blocker)
CCC(C)NC(=O)Nc1ccc(C)cc1C (configuration not stated)	none (no result: NPY Y2 blocker)
COc1ccccc1-n1c(-c2ccccc2)c[nH]c1=S	none (no result: NPY Y2 blocker)
CC(=O)N(C)C(c1ccc(N(C)C)cc1)c1nnnn1-c1c(C)cccc1C (configuration not stated)	NPY Y1 blocker 24 | NPY-Y1 ant conf inactive | NPY2 antag ctr inactive
CCOC(=O)C1(CCOc2ccccc2)CCN(Cc2cccn2-c2ncccn2)CC1	NPY Y1 blocker 24.7 (no result: NPY Y2 blocker) | NPY-Y1 ant conf inactive | NPY2 antag ctr inactive
Cc1n[nH]c(=S)n1/N=C/c1ccc(OCc2ccc(Cl)cc2Cl)cc1	none
Cc1sc2ncn(/N=C/c3ccco3)c(=O)c2c1C	none (no result: NPY Y1 blocker, NPY Y2 blocker)
COc1cccc(C2c3c(oc4ccccc4c3=O)C(=O)N2CCCN(C)C)c1OC (configuration not stated)	none
COc1ccc(CN2C(=O)c3ccccc3C2C(=O)NC2CCCC2)c(OC)c1 (configuration not stated)	none
CCCCC(O)(CCCC)C(=O)NN(C(=O)OCC)c1ccccc1	NPY Y1 blocker 34 | NPY-Y1 ant conf inactive | NPY2 antag ctr inactive
CC(C)OCCCNC(=O)c1c(N)n(/N=C/c2cccs2)c2nc3ccccc3nc12	NPY Y1 blocker 25 | NPY-Y1 ant conf inactive | NPY2 antag ctr inactive
CCOC(=O)C(Cc1ccccc1)C(=O)Nc1cccc2ccccc12 (configuration not stated)	none
CCCC(c1nnnn1C(C)(C)C)N1CCN(Cc2ccccc2OC)CC1 (configuration not stated)	NPY Y1 blocker 22.2 (no result: NPY Y2 blocker) | NPY-Y1 ant conf inactive | NPY2 antag ctr inactive
CCCCC(O)(CCCC)C(=O)NN(C(=O)OC)c1ccccc1	NPY Y1 blocker 26 | NPY-Y1 ant conf 25 | NPY2 antag ctr inactive
CC(C)Cn1cc(C(=O)N2CCC(C)CC2)c2c3ccccc3n(C)c2c1=O	NPY Y1 blocker 23.0 (no result: NPY Y2 blocker) | NPY-Y1 ant conf inactive | NPY2 antag ctr inactive
CC(=O)OCP(C)(=O)COC(C)=O	none
c1ccc2cc(CSCc3nc4ccccc4[nH]3)ccc2c1	none
COc1ccc(Cl)cc1NC(=O)CNc1ccccc1CN(C)C1CCCCC1	NPY Y1 blocker 29.1 (no result: NPY Y2 blocker) | NPY-Y1 ant conf 26.2 | NPY2 antag ctr 20.1
Brc1cc2c(cc1Br)OCCOCCOCCOCCO2	none (no result: NPY Y2 blocker)
COc1cccc(C2CC(c3cccs3)=NN2S(C)(=O)=O)c1 (configuration not stated)	none (no result: NPY Y2 blocker)
O=C(NCC(=O)N(CC1CCCO1)C(C(=O)NC1CCCC1)c1cccnc1)c1ccco1 (configuration not stated)	none
COc1cccc(Cn2cc(C(=O)NCCN(C)C)nn2)c1	none (no result: NPY Y2 blocker)
O=C(COC(=O)Cc1c(Cl)cccc1Cl)Nc1ccccc1-c1ccccc1	none
CCOc1ccc2c(c1)C(C)=CC(C)(C)N2S(=O)(=O)c1ccc(C)cc1	NPY Y1 blocker 57 (no result: NPY Y2 blocker) | NPY-Y1 ant conf 39 | NPY2 antag ctr 25
CC1(c2ccccc2)CC(C)(C)N(C(=O)C2CCCO2)c2ccccc21 (configuration not stated)	NPY Y1 blocker 27 | NPY-Y1 ant conf inactive | NPY2 antag ctr inactive
FC(F)(F)c1cccc(NC(=S)Nc2cccc(NC(=S)Nc3cccc(C(F)(F)F)c3)n2)c1	none (no result: NPY Y1 blocker, NPY Y2 blocker)
O=C(NC(N1CCCC1)C(Cl)(Cl)Cl)c1ccccc1 (configuration not stated)	none
Cc1ccc2cc3cc(C(=O)NCCCN4CCc5ccccc5C4)oc3nc2c1	NPY Y1 blocker 21 | NPY-Y1 ant conf inactive | NPY2 antag ctr inactive
Clc1ccc(CSc2nnc(-c3ccncc3)o2)cc1	none
CCc1nc(N2CCN(C(=O)c3ccccc3)CC2)c2c3c(sc2n1)CCCC3	NPY Y1 blocker 21.8 (no result: NPY Y2 blocker) | NPY-Y1 ant conf inactive | NPY2 antag ctr inactive
CC(C)Cn1cc(C(=O)NCc2cccs2)c2c3ccccc3n(C)c2c1=O	NPY Y1 blocker 21.0 | NPY-Y1 ant conf inactive | NPY2 antag ctr inactive
Cc1nn(-c2ccccc2)c(Cl)c1/C=N/NC(=O)OC(C)(C)C	none
COCCNC(=O)CSc1nc(-c2ccccc2)cs1	none
CC(C)(C)Nc1nc(N2CCCC2)nc(N2CCCC2)n1	none
Cc1cc(SCC(=O)c2cccs2)nc2c(C)cccc12	NPY Y1 blocker 22 | NPY-Y1 ant conf inactive | NPY2 antag ctr inactive
O=C(C1CC1)N(CCN(Cc1ccccc1)C(=O)C1CC1)Cc1ccccc1	NPY Y1 blocker 54.6 | NPY-Y1 ant conf 39.6 | NPY2 antag ctr 24.2
O=C(c1ccco1)N1CCN(S(=O)(=O)c2ccc(S(=O)(=O)NC3CCCC3)cc2)CC1	NPY Y1 blocker 20.3 | NPY-Y1 ant conf inactive | NPY2 antag ctr inactive
O=C(O)c1ccc(S(=O)(=O)c2ccc3c(c2)C(=O)N(Cc2ccco2)C3=O)cc1	none
CCC(NC(=O)NCc1cccnc1)(C(F)(F)F)C(F)(F)F	none
Nc1nc2sc3c(c2c(=O)s1)CCCC3	none
CCOC(=O)C1(Cc2cccc(OC)c2)CCN(Cc2cccn2-c2ccccn2)CC1	NPY Y1 blocker 28.8 (no result: NPY Y2 blocker) | NPY-Y1 ant conf inactive | NPY2 antag ctr inactive
O=Cc1cn(-c2ccccc2)nc1-c1cc2cc(O)ccc2oc1=O	NPY Y1 blocker 21.6 | NPY-Y1 ant conf inactive | NPY2 antag ctr inactive
CCCCCCCCn1c2c(c(=N)c3ccccc31)CCC2	NPY Y1 blocker 99 (no result: NPY Y2 blocker) | NPY-Y1 ant conf 77 | NPY2 antag ctr 74
O=C(NC(N1CCOCC1)C(Cl)(Cl)Cl)c1ccc(F)cc1 (configuration not stated)	NPY Y1 blocker 53 (no result: NPY Y2 blocker) | NPY-Y1 ant conf inactive | NPY2 antag ctr inactive
CCCCOC(=O)c1ccc(NC(=S)NC(=O)c2c(Cl)cnn2C)cc1	NPY Y1 blocker 25.2 | NPY-Y1 ant conf inactive | NPY2 antag ctr inactive
COc1cccc(-n2c(CN3CCN(c4ccccc4)CC3)nc3ccc([N+](=O)[O-])cc3c2=O)c1	none
CCOC(=O)CSc1nc(C(C)C)nc2sc(C)c(C)c12	NPY Y1 blocker 23.0 (no result: NPY Y2 blocker) | NPY-Y1 ant conf 39.0 | NPY2 antag ctr 41.0

High-throughput results: PubChem, The Scripps Research Institute Molecular Screening Center
